The source of these data is ChEMBL document CHEMBL4354800, “Amphiphilic nebramine-based hybrids Rescue legacy antibiotics from intrinsic resistance in multidrug-resistant Gram-negative bacilli” (Eur J Med Chem, 2019).

The test system of data set [1] is Pseudomonas aeruginosa. Description: Potentiation of rifampicin-induced antimicrobial activity against MDR/XDR Pseudomonas aeruginosa isolate PA259-96918 harboring GyrA Thr83Ile mutant assessed as rifampicin MIC50 incubated for 18 hrs by broth microdilution method (reference value: 8 microg/ml). Conditions: isolate PA259-96918, 18 h. It is filed as functional.
Data set [2] deals with Acinetobacter baumannii. Briefly: Synergistic antibacterial activity against multidrug-resistant Acinetobacter baumannii 110193 assessed as fractional inhibitory concentration index in presence of minocycline incubated for 18 hrs by broth dilution method. Type of data set: functional.
Data set [3] concerns Pseudomonas aeruginosa. Description: Potentiation of rifampicin-induced antimicrobial activity against MDR/XDR Pseudomonas aeruginosa isolate PA260-97103 harboring GyrA Thr83Ile mutant assessed as rifampicin MIC80 incubated for 18 hrs by broth microdilution method (reference value: 16 microg/ml). Type of data set: functional. Conditions: isolate PA260-97103, 18 h.
The subject of data set [4] is Pseudomonas aeruginosa. Description: Potentiation of rifampicin-induced antimicrobial activity against MDR/XDR Pseudomonas aeruginosa isolate 101243 devoid of GyrA Thr83Ile mutant assessed as rifampicin MIC50 incubated for 18 hrs by broth microdilution method (reference value: 8 microg/ml). Type of data set: functional. Conditions: isolate 101243, 18 h.
Data set [5] deals with Acinetobacter baumannii. Briefly: Synergistic antibacterial activity against multidrug-resistant Acinetobacter baumannii AB030 assessed as fractional inhibitory concentration index in presence of minocycline incubated for 18 hrs by broth dilution method. Type of data set: functional.
Data set [6] deals with Pseudomonas aeruginosa. Description: Potentiation of rifampicin-induced antimicrobial activity against MDR/XDR Pseudomonas aeruginosa isolate PA262-101856 harboring GyrA Thr83Ile mutant assessed as rifampicin MIC80 incubated for 18 hrs by broth microdilution method (reference value: 16 microg/ml). It is filed as functional. The note with it: isolate PA262-101856, 18 h.
Data set [7] concerns Pseudomonas aeruginosa. Description: Potentiation of minocycline-induced antibacterial activity against MDR/XDR Pseudomonas aeruginosa isolate PA260-97103 harboring GyrA T83I mutant assessed as fold reduction in minocycline MIC at 7.5 uM incubated for 18 hrs by broth microdilution method. Type of data set: functional.
In data set [8] the test system is Acinetobacter baumannii. Description: Potentiation of rifampicin-induced antibacterial activity against multidrug-resistant Acinetobacter baumannii 110193 assessed as fold reduction in rifampicin MIC at 7.5 uM incubated for 18 hrs by broth dilution method. It is filed as functional. In outline: (§1)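 CLSI broth microdilution. Overnight cultures were set to 0.5 McFarland in saline, diluted 1:50 in Mueller-Hinton broth to a final 5 × 10^5 CFU/mL, and incubated 18 h at 37 °C against 2-fold antibiotic dilutions. A fixed adjuvant level was present throughout. MIC = lowest concentration with no visible turbidity, confirmed at 590 nm. Potentiation = fold drop in antibiotic MIC versus antibiotic alone.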

For data set [9], the system named is Pseudomonas aeruginosa. Description: Potentiation of rifampicin-induced antimicrobial activity against MDR/XDR Pseudomonas aeruginosa isolate PA262-101856 harboring GyrA Thr83Ile mutant assessed as rifampicin MIC50 incubated for 18 hrs by broth microdilution method (reference value: 8 microg/ml). It is filed as functional. Conditions: isolate PA262-101856, 18 h.

The subject of data set [10] is Pseudomonas aeruginosa. Briefly: Potentiation of ciprofloxacin-induced antibacterial activity against MDR/XDR Pseudomonas aeruginosa isolate 100036 harboring GyrA T83I mutant assessed as fold reduction in ciprofloxacin MIC at 7.5 uM incubated for 18 hrs by broth microdilution method. It is filed as functional.
In data set [11] the test system is Acinetobacter baumannii. Briefly: Synergistic antibacterial activity against multidrug-resistant Acinetobacter baumannii AB031 assessed as fractional inhibitory concentration index in presence of rifampicin incubated for 18 hrs by broth dilution method. It is filed as functional.
Data set [12] deals with Pseudomonas aeruginosa. Briefly: Potentiation of rifampicin-induced antimicrobial activity against MDR/XDR Pseudomonas aeruginosa isolate PA259-96918 harboring GyrA Thr83Ile mutant assessed as rifampicin MIC80 incubated for 18 hrs by broth microdilution method (reference value: 16 microg/ml). Conditions: isolate PA259-96918, 18 h. It is filed as functional.
Data set [13] relates to Acinetobacter baumannii. Briefly: Potentiation of minocycline-induced antibacterial activity against multidrug-resistant Acinetobacter baumannii AB92247 assessed as fold reduction in minocycline MIC at 4.1 uM incubated for 18 hrs by broth dilution method. It is filed as functional.
The subject of data set [14] is Pseudomonas aeruginosa. Briefly: Potentiation of rifampicin-induced bactericidal activity in MDR/XDR Pseudomonas aeruginosa isolate PA259-96918 harboring GyrA T83I mutant assessed as decrease in viable bacterial count at 1 ug/ml incubated for 8 hrs in presence of 1 ug/ml rifampicin by time kill curve assay. It is filed as functional, organism-based. In outline:
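Time-kill assay against XDR P. aeruginosa PA259. Overnight culture adjusted to 0.5 McFarland in saline, diluted 1:50 in LB. Incubated at 37 °C for 24 h with rifampicin and adjuvant, alone or combined at various concentrations. Aliquots taken at intervals, serially diluted in PBS and plated on LB agar. Colonies counted after 20 h at 37 °C. Untreated cells as control.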

The nature of data set [15]: Toxicity in Galleria mellonella larvae assessed as tolerability by measuring larval survival at 100 mg/kg incubated for > 96 hrs. Conditions: in vivo. It is filed as organism-based. In outline: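 Uninfected G. mellonella larvae, ten per group, were injected with agent alone at 100 or 200 mg/kg. Larvae were held at 37 °C and monitored for survival for 96 h.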
Data set [16] concerns Pseudomonas aeruginosa. Briefly: Potentiation of minocycline-induced antibacterial activity against wild type Pseudomonas aeruginosa PAO1 assessed as fold reduction in minocycline MIC at 4.1 uM incubated for 18 hrs by broth microdilution method. It is filed as functional. In outline:
(§2)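 Antibiotic MIC determined by CLSI broth microdilution (MHB, 5 × 10^5 CFU/mL, 18 h, 37 °C), once alone and once with a fixed concentration of the adjuvant. Potentiation is the ratio of the antibiotic MIC alone to its MIC in the presence of the adjuvant.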

The test system of data set [17] is Pseudomonas aeruginosa. Description: Antimicrobial activity against XDR Pseudomonas aeruginosa isolate PA264 infected in Galleria mellonella larvae assessed as survival rate at 75 mg/kg co-administered with 75 mg/kg rifampicin at 2 hrs post-inoculation measured after 24 hrs relative to control. Type of data set: functional. In outline: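 G. mellonella larvae were injected with ~5 CFU of P. aeruginosa PA264 (10 µL of 5 × 10^2 CFU/mL in PBS) and held 2 h at 37 °C. A single 10 µL injection followed: monotherapy or rifampicin + compound (25+25, 50+50 or 75+75 mg/kg), with PBS as control. Larvae kept at 37 °C were scored every 6 h to 24 h; dead = no response to touch. n = 30 (two runs of 15); Kaplan-Meier.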

For the next data set, the system named is Escherichia coli. Description: Potentiation of minocycline-induced antibacterial activity against Escherichia coli 94474 assessed as fold reduction in minocycline MIC at 4.1 uM incubated for 18 hrs by broth dilution method. It is filed as functional. In outline:
as §2

The subject of data set [18] is Pseudomonas aeruginosa. Description: Potentiation of moxifloxacin-induced antibacterial activity against wild type Pseudomonas aeruginosa PAO1 assessed as fold reduction in moxifloxacin MIC at 9 uM incubated for 18 hrs by broth microdilution method. It is filed as functional. In outline: as §2
For data set [19], the system named is Pseudomonas aeruginosa. Description: Potentiation of minocycline-induced antibacterial activity against MDR/XDR Pseudomonas aeruginosa isolate 101243 devoid of GyrA T83I mutant assessed as fold reduction in minocycline MIC at 9 uM incubated for 18 hrs by broth microdilution method. Type of data set: functional.
The subject of data set [20] is Pseudomonas aeruginosa. Description: Potentiation of minocycline-induced antibacterial activity against MDR/XDR Pseudomonas aeruginosa isolate PA260-97103 harboring GyrA T83I mutant assessed as fold reduction in minocycline MIC at 9 uM incubated for 18 hrs by broth microdilution method. Type of data set: functional.
Data set [21] has as its system Pseudomonas aeruginosa. Briefly: Potentiation of moxifloxacin-induced antibacterial activity against MDR/XDR Pseudomonas aeruginosa isolate PA259-96918 harboring GyrA T83I mutant assessed as fold reduction in moxifloxacin MIC at 9 uM incubated for 18 hrs by broth microdilution method. It is filed as functional. In outline:
as §1

Calls of active or inactive are those of the source. The rule behind the calls is not given here. A value given as a limit tells only on which side of the number the result lay.

With `COc1c(N2C[C@@H]3CCCN(CCCCCCCCCCCCO[C@@H]4[C@@H](O)[C@H](N)C[C@H](N)[C@H]4O[C@H]4O[C@H](CN)[C@@H](O)C[C@H]4N)[C@@H]3C2)c(F)cc2c(=O)c(C(=O)O)cn(C3CC3)c12.Cl.Cl.Cl.Cl.Cl`, the MIC50 in the data set on Pseudomonas aeruginosa [1], with Pseudomonas aeruginosa [4] and in the data set with Pseudomonas aeruginosa [9] was 0.06 µg/mL throughout. Besides, the “fractional inhibitory concentration index (FICI)” value with Acinetobacter baumannii [2] is listed as above 1; with Acinetobacter baumannii [5], above 1; in the data set with Acinetobacter baumannii [11] it was 0.04. Also, the MIC80 in the data set on Pseudomonas aeruginosa [3], in the data set on Pseudomonas aeruginosa [6] and in the data set with Pseudomonas aeruginosa [12] was 0.13 µg/mL each time. Further, the “fold change (FC)” value with Pseudomonas aeruginosa [7] came to 32; with Acinetobacter baumannii [8] it was 32; in the data set on Pseudomonas aeruginosa [10], 2.
Regarding `Cl.Cl.Cl.Cl.Cl.NC[C@H]1O[C@H](O[C@H]2[C@H](OCCCCCCCCCCCCN3CCN(c4cc5c(cc4F)c(=O)c(C(=O)O)cn5C4CC4)CC3)[C@@H](O)[C@H](N)C[C@@H]2N)[C@H](N)C[C@@H]1O`, the “fold change (FC)” value is recorded as 2 with Acinetobacter baumannii [13], 32 with Pseudomonas aeruginosa [16] and 16 with Escherichia coli. In addition, in the data set with Pseudomonas aeruginosa [14], the outcome was Active. Moreover, the Activity entry in data set [15] is “Non-Toxic”. The survival at 75 mg/kg in the data set on Pseudomonas aeruginosa [17] stood at 53%.
On to `Cl.Cl.Cl.Cl.Cl.Cl.NC[C@H]1O[C@H](O[C@H]2[C@H](OCCCCCCCCCCN3CCN(Cc4cccc5ccccc45)CC3)[C@@H](O)[C@H](N)C[C@@H]2N)[C@H](N)C[C@@H]1O`, for which the “fold change (FC)” value in the data set on Pseudomonas aeruginosa [18] amounted to 32; in the data set on Pseudomonas aeruginosa [19], 8; with Pseudomonas aeruginosa [20], 64; in the data set on Pseudomonas aeruginosa [21] it was 64.
